Screens deposited in PubChem by Broad Institute.
Rows were chosen to be rich in hits. Some 3.3% of all compounds tested hit in one or more screens of this group.
Statin myotox sup = suppressors of statin myotoxicity in C2C12 myotubes, primary screen, cell-based, single point, plate reader; C2C12 myotubes + simvastatin, ATP luminescence, 48 h; scaled: DMSO 0, geranylgeraniol control 100; rescue of ATP level, % at 7.49 µM; actives 0.78% (n = 330,000); AID 602340, 2012;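 active = mean ATP rescue above about 67%, or every replicate alone reaching that limit, limit read from the data, passing the limit was not always enough; inconclusive = no clear call, values can overlap the other calls; inactive = mean under the limit and some replicate under it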;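 also: myotubes were challenged with 10 µM simvastatin during compound exposure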
DENV2 CPE = inhibitors of DENV2 cytopathic effect, primary screen, cell-based, plate reader, single concentration; AID 651640, 2012; actives 1.7% (n = 350,000); CPE inhibition, % at 9.99 µM; DENV2-infected cells, cytopathic effect rescue; in the data active = CPE inhibition above about 20%, passing the limit was not always enough; inconclusive = no clear call, values can overlap the other calls; tested in BHK-21 cells;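 also: 0% = median of neutral control wells and 100% = median of positive control wells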
E-selectin induc = E-selectin induction in HUVECs, primary screen, imaging, HUVEC, immunofluorescence imaging, single point | normalized: neutral wells 0, TNF-alpha wells 100 | P16581 | activation, % at 7.58 µM | AID 686992, 2013 | actives 0.37% (n = 260,000);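 active = mean E-selectin-positive cell signal at least 10% of the positive control, reached in at least 60% of replicates, without over 20% cell loss; inconclusive = no rule given, readout overlaps actives, possibly toxicity-flagged; inactive = the rest, including those meeting only one limit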
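Read-out basis: % PE-positive cells; Test system: HUVEC primary endothelial cells; Technique: immunofluorescence imaging; Dosing: single-point compound dose.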
FGF22 binding = binders of human FGF22 protein, primary screen, FGF22 synaptogenesis inhibitor project, biophysical, thermal shift, single point; AID 651658, 2012; recombinant FGF22 thermal shift, SYPRO orange fluorescence; percent of sucrose octasulfate shift, DMSO zero; activity (Tm shift, normalised), % at 9.99 µM; Fibroblast growth factor 22 (Homo sapiens), Q9HCT0; actives 1.5% (n = 340,000);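 active = mean Tm shift, scaled 0 neutral to 100 positive control, at about 1.3% or above, every replicate too, limit read from the data; inconclusive = no clear call, values can overlap the other calls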
Target sequence (Q9HCT0 whole entry, looked up): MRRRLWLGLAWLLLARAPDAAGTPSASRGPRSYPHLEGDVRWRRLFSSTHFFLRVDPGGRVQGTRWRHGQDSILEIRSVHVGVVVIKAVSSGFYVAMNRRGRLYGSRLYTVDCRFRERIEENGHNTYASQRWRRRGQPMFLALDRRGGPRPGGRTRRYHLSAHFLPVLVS
XiGFP reactiv = activators of inactive X chromosome reactivation, primary screen, imaging, XiGFP fibroblasts, GFP high-content imaging, set 2. XiGFP mouse fibroblasts, % GFP-positive cells imaging, 3 d; cells co-treated with 5-aza-dC sensitizer; scaled so ellipticine positive control = 100%. activation, % at 7.58 µM. actives 0.055% (n = 360,000). AID 743238, 2013;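 active = mean normalized replicate activation at least 10% and every replicate at or above 10%; inconclusive = only one of the two criteria met; inactive = mean below 10% and not all replicates reach 10%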;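 also: 0% = median of on-plate neutral control wells and 100% = ellipticine 6 µM median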
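System: XiGFP fibroblasts, SV40-immortalized. Medium: DMEM plus 5-aza-dC sensitizer. Doses: single point. Timing: 3 d treatment, 15 min room-temperature fixation. Control set: ellipticine 6 µM.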
PglD DTNB = C. jejuni PglD acetyltransferase inhibitors, primary screen, biochemical, DTNB colorimetric, single point | UDP-N-acetylbacillosamine N-acetyltransferase PglD (Campylobacter jejuni) | purified PglD enzyme, DTNB colorimetric CoA detection | inhibition, % at 12.5 µM | actives 0.098% (n = 360,000) | AID 602405, 2012; in the data active = inhibition above about 16%, passing the limit was not always enough; inconclusive = no clear call, values can overlap the other calls
Numbers without * were called inactive; ? = inconclusive; · = not tested or not shown; ! = not active in a repeat.

SMILES | Statin myotox sup | DENV2 CPE | E-selectin induc | FGF22 binding | XiGFP reactiv | PglD DTNB
Cc1ccc(CN(C)C[C@@H]2OCc3cnnn3CCCC(=O)N([C@H](C)CO)C[C@@H]2C)cc1 | -6 | 2 | 0 | 0 | 0 | -1
C[C@H](O)C#Cc1ccc2c(c1)O[C@@H](CN(C)CC1CC1)[C@H](C)CN([C@H](C)CO)S2(=O)=O | -12 | · | 1 | · | -1 | ·
Cc1ccc(Cl)cc1NC(=O)Cn1cccc1 | 81* | · | · | · | · | -2
CCC(=O)NC[C@H]1[C@@H](c2ccc(C3=CCCC3)cc2)[C@@H](CO)N1C(=O)CC | · | 31* | 0 | · | 0 | ·
CCN(C[C@H]1[C@H](c2ccccc2)[C@H](CO)N1C(C)=O)C(=O)NC(C)C | 7 | 27* | 0 | 0 | 0 | -1
COc1ccc(S(=O)(=O)N[C@H]2C=C[C@@H](CC(=O)NCCc3ccccc3)O[C@@H]2CO)cc1 | -1 | 24* | 0 | 0 | 0 | 1
Cc1cc(C(=O)Nc2cccc3c2O[C@H](CN(C)C)[C@H](C)CN([C@@H](C)CO)C3=O)n(C)n1 | 5 | 28* | 0 | 0 | 0 | 3
O=C(c1ccccn1)N1CC2(C1)[C@H](c1ccccc1)[C@H](CO)N2Cc1ccc(Cl)cc1 | · | 13 | 0 | 0 | 0 | ·
C[C@H](CO)N1C[C@H](C)[C@@H](CN(C)C(=O)Nc2ccccc2F)Oc2cc(-c3ccccc3)ccc2S1(=O)=O | -9 | 13 | 0 | 0 | 0 | 1
CC(=O)Nc1cccc(OCCCNC(=O)c2ccc(C(C)(C)C)cc2)c1 | -11 | 31* | · | 0 | 0 | 0
CCCNC(=O)C[C@H]1CC[C@@H]2[C@H](COc3ccc(NC(=O)CC)cc3C(=O)N2C)O1 | -18 | -5 | 0 | 0 | 0 | 1
COc1cc(S(=O)(=O)N2CCCCCC2)ccc1Cl | 100* | · | · | · | · | -7
C=C[C@@H](COC(=O)c1ccc([N+](=O)[O-])cc1)N(Cc1ccc(OC)cc1)S(=O)(=O)c1ccc(Br)cc1 | · | 24* | · | 0 | · | -1
C[C@@H]1CN([C@H](C)CO)C(=O)CCCn2cc(nn2)CO[C@@H]1CN(C)Cc1cccc(C(=O)O)c1 | 2 | -4 | 0 | 1 | 1 | -2
CCN1CCN(c2ccc(NC(=O)Cc3ccccc3)cc2)CC1 | 105* | · | · | · | · | 1
CC(C)C[C@@]12C(=O)N(c3cccc(Cl)c3)C(=O)N1[C@H](c1ccc(Cl)cc1)[C@@H]1C(=O)N(C3CCCCC3)C(=O)[C@@H]12 | 1 | 2 | 0 | 1.6* | 0 | -1
COc1ccc(S(=O)(=O)Nc2cccc3c2O[C@@H](CN(C)C(=O)Nc2ccc4c(c2)OCO4)[C@@H](C)CN([C@H](C)CO)C3=O)cc1 | · | 21* | ? | 0 | 0 | -2
CC(C)CC#Cc1ccc2c(c1)O[C@@H](CN(C)Cc1ccc(F)cc1)[C@@H](C)CN([C@H](C)CO)S2(=O)=O | 6 | 45* | 0 | -1 | -2 | 2
CC(C)(C)OC(=O)N1CCC(NC(=O)c2[nH]cnc2C(=O)Nc2ccccc2F)CC1 | -1 | ? | 0 | 43* | 0 | 2
Cc1ccc(N(C)S(=O)(=O)c2cccc(C(=O)Nc3ccc(N4CCOCC4)cc3)c2)cc1 | 23 | 9 | · | 0 | 0 | -1
CO[C@H]1CN(C)C(=O)c2ccc(NC(=O)C3CCCC3)cc2OC[C@H](C)N(C)C[C@@H]1C | · | 52* | 0 | · | 0 | ·
Cc1noc(C)c1NC(=O)Nc1ccc2c(c1)C(=O)N([C@H](C)CO)C[C@@H](C)[C@@H](CN(C)C(=O)Nc1ccccc1)O2 | · | · | 0 | · | 0 | ·
CCc1cccc(-n2c(C)cc(O)cc2=O)c1 | · | 61* | 1 | 0 | 0 | ·
CC1(C(=O)NS(=O)(=O)c2cccc(F)c2)CCN1C(=O)Cc1ccc(-c2ccccc2)cc1 (configuration not stated) | -1 | -4 | 0 | 0 | 0 | -2
Cc1ccccc1C(=O)NCc1nnc(SCC(=O)N2CCN(c3ccccc3)CC2)n1C | 101* | · | · | · | · | -1
SMILES | Statin myotox sup | DENV2 CPE | E-selectin induc | FGF22 binding | XiGFP reactiv | PglD DTNB
O=C(CCc1ccccc1)Nc1ccc(S(=O)(=O)Nc2nccs2)cc1 | 1 | 1 | 0 | 0 | 0 | -2
C[C@@H]1CCCCO[C@H](CN(C)S(=O)(=O)c2ccc(Cl)cc2)[C@@H](C)CN([C@@H](C)CO)C(=O)c2cc(NC(=O)CCC(F)(F)F)ccc2O1 | · | 15 | 0 | -1 | 0 | -4
CCOC(=O)C1CCN(C(=O)c2c(-c3c(Cl)cccc3Cl)noc2C)CC1 | 93* | · | · | · | · | 5
C[C@@H]1CN([C@@H](C)CO)C(=O)c2ccccc2-c2ccccc2CO[C@H]1CN(C)C(=O)[C@H](C)c1ccccc1 | · | -2 | 0 | 0 | -1 | 0
Cc1ccc(S(=O)(=O)Nc2ccc3c(c2)C(=O)N([C@@H](C)CO)C[C@@H](C)[C@@H](CN(C)CC2CC2)OCCCC[C@@H](C)O3)cc1 | -4 | 63*! | 0 | 0 | 0 | 2
COc1ccc(C(=O)N2CCC(C(=O)c3ccc(F)cc3)CC2)cc1 | 4 | · | · | · | · | 4
Cc1ccc(N(C)C(=O)N2CCN(S(=O)(=O)c3ccc(C)cc3)CC2)cc1 | 0 | 59* | 0 | 0 | 0 | 3
CN1C(=CC=C2C=C(I)C(=O)C(I)=C2)C(C)(C)c2ccccc21 | -59 | -5 | 163* | 0 | 0 | 1
CCN1C(Nc2ccccc2)=NC[C@@H]1CC(C)C | -5 | 22* | 0 | 0 | 0 | 0
Cc1nc(N(C)C)c2sc(=S)n(C)c2n1 | -11 | 38* | · | 0 | 0 | 3
C[C@@H]1CN([C@H](C)CO)S(=O)(=O)c2ccc(-c3ccccc3F)cc2O[C@H]1CN(C)Cc1ccncc1 | -116 | 29* | 0 | -1 | 0 | 1
CCn1c(CNC(=O)c2ccco2)nnc1SCC(=O)c1ccc(F)cc1 | 3 | 3 | 0 | 0 | 0 | 1
CC(=O)N1CC23C=CC(CC2CC12CCCCCC2)O3 (configuration not stated) | · | 4 | 35* | 0 | 0 | -2
C[C@@H]1CCCCO[C@@H](CN(C)C(=O)c2ccncc2)[C@@H](C)CN([C@H](C)CO)C(=O)c2cc(NC(=O)NC3CCCCC3)ccc2O1 | · | 27* | 0 | 0 | -1 | 1
O=C(CCCOc1ccccc1)N1CCCCC1 | 94* | · | · | · | · | -14
CC(=O)NC[C@@H]1[C@@H](c2ccc(-c3ccccc3F)cc2)[C@H](CO)N1C(C)=O | -5 | -10 | 0 | 0 | 0 | -1
